Measurements published in ChEMBL document CHEMBL1132488, “On the bioactive conformation of NAN-190 (1) and MP3022 (2), 5-HT(1A) receptor antagonists” (J Med Chem, 1999).

Columns and labels:
Rattus norvegicus [1] = assay: Effect on 8-OH-DPAT-Induced LLR(lower lip retraction) in rats at a dose of 8 mg/kg; assay type: functional
How it was run: (§1)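 Male Wistar rats, groups of 6. Compound given ip in 1% Tween 80 45 min before 8-OH-DPAT 1 mg/kg sc. Lower incisor visibility scored 0/0.5/1 at 15, 30 and 45 min after agonist, summed (max 3). Mean ± SEM; Newman–Keuls test; ED50 with range.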

Rattus norvegicus [2] = species on record: Rattus norvegicus; assay: Induction of behavioral syndrome(FBP: flat body posture) by the compound in reserpine pretreated rats at a dose of 8; FBP mean score; assay type: functional
How it was run: (§2)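 Male Wistar rats (260–300 g) were given reserpine 1 mg/kg sc in saline 18 h before testing. Test compound was then given alone ip as a 1% Tween 80 suspension (2 mL/kg). FBP and FT were each scored 0–3 and summed (maximum 15). n=6 per group; mean ± SEM; Newman–Keuls test.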

Rattus norvegicus [3] = species on record: Rattus norvegicus; assay: Effect on 8-OH-DAPT- induced behavioral syndrome(FT: forepaw treading) by the compound in reserpine pretreated rats at a dose of 32; FT mean score; assay type: functional
How it was run: (§3)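 Reserpinized male Wistar rats (reserpine 1 mg/kg sc, 18 h before), groups of 6. Compound given ip in 1% Tween 80 60 min before 8-OH-DPAT 5 mg/kg sc. FBP/FT rated 0–3 at 3, 6, 9, 12 and 15 min after agonist, summed (max 15). Mean ± SEM; Newman–Keuls test; ED50 with range.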

Rattus norvegicus [4] = species on record: Rattus norvegicus; assay: Effective dose of the required to inhibit symptoms produced by 8-OH-DPAT; assay type: functional; how it was run: as §3
Rattus norvegicus [5] = species on record: Rattus norvegicus; assay: Induction of behavioral syndrome(FT: forepaw treading) by the compound in reserpine pretreated rats at a dose of 8; FT mean score; assay type: functional; how it was run: as §2
Rattus norvegicus [6] = species on record: Rattus norvegicus; assay: Dose Inducing behavioral syndrome(FT: forepaw treading) by the compound in reserpine pretreated rats; assay type: functional
How it was run: (§4)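 Male Wistar rats (260–300 g), groups of 6, given reserpine 1 mg/kg sc 18 h before test. Compounds given ip as 1% Tween 80 suspension. FBP and FT rated 0–3 in 45-s sessions every 3 min, starting 3 min after dosing. Score summed over 5 periods (max 15 per symptom). Mean ± SEM; Newman–Keuls test.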

Rattus norvegicus [7] = species on record: Rattus norvegicus; assay: Induction of behavioral syndrome(FT: forepaw treading) by the compound in reserpine pretreated rats at a dose of 32; FT mean score; assay type: functional; how it was run: as §2
Rattus norvegicus [8] = species on record: Rattus norvegicus; assay: Effect on 8-OH-DAPT- induced behavioral syndrome(FBP: flat body posture) by the compound in reserpine pretreated rats at a dose of 16; FBP mean score; assay type: functional; how it was run: as §3
Rattus norvegicus [9] = species on record: Rattus norvegicus; assay: Induction of behavioral syndrome(FBP: flat body posture) by the compound in reserpine pretreated rats at a dose of 32; FBP mean score; assay type: functional; how it was run: as §2
Rattus norvegicus [10] = species on record: Rattus norvegicus; assay: Induction of behavioral syndrome(FT: forepaw treading) by the compound in reserpine pretreated rats at a dose of 16; FT mean score; assay type: functional; how it was run: as §2
Rattus norvegicus [11] = species on record: Rattus norvegicus; assay: Effect on 8-OH-DAPT- induced behavioral syndrome(FT: forepaw treading) by the compound in reserpine pretreated rats at a dose of 16; FT mean score; assay type: functional; how it was run: as §3
Rattus norvegicus [12] = species on record: Rattus norvegicus; assay: Dose Inducing behavioral syndrome(FBP: flat body posture) by the compound in reserpine pretreated rats; assay type: functional; how it was run: as §4
Rattus norvegicus [13] = assay: Induction of LLR(lower lip retraction) by the compound in rat at a dose of 8 mg/kg; LLR score; assay type: functional
How it was run: (§5)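 Male Wistar rats, groups of 6, given compound alone ip as 1% Tween 80 suspension. Lower incisor visibility scored 0/0.5/1 at 15, 30 and 45 min after dosing, summed (max 3 per rat). Mean ± SEM versus vehicle, Newman–Keuls test; ED50 with range.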

Rattus norvegicus [14] = species on record: Rattus norvegicus; assay: Effect on 8-OH-DAPT- induced behavioral syndrome(FBP: flat body posture) by the compound in reserpine pretreated rats at a dose of 8; FBP mean score; assay type: functional; how it was run: as §3
Rattus norvegicus [15] = assay: Effect on 8-OH-DPAT-Induced LLR(lower lip retraction) in rats at a dose of 16 mg/kg; assay type: functional; how it was run: as §1
[16] = target: T1, 5-hydroxytryptamine receptor 1A (Rattus norvegicus, UniProt P19327); assay: Ability to displace [3H]8-OH-DPAT from 5-hydroxytryptamine 1A receptor
T1 sequence (P19327 whole entry): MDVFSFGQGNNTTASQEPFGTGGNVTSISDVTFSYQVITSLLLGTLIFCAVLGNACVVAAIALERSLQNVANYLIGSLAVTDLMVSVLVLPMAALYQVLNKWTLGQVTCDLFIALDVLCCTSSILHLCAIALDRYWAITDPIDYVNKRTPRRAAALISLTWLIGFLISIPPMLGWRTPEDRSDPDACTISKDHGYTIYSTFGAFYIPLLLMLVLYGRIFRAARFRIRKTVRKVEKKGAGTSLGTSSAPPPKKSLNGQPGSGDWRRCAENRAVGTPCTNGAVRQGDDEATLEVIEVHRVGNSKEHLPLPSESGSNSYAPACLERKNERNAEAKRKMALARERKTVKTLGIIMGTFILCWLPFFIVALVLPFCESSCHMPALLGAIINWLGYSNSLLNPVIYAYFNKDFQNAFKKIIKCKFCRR
How it was run: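 Rat hippocampal membranes, [3H]8-OH-DPAT radioligand. Ki from at least three competition experiments, each with 10–14 drug concentrations run in triplicate. Ki calculated with the Cheng–Prusoff equation.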

Rattus norvegicus [17] = species on record: Rattus norvegicus; assay: Effect on 8-OH-DAPT- induced behavioral syndrome(FBP: flat body posture) by the compound in reserpine pretreated rats at a dose of 32; FBP mean score; assay type: functional; how it was run: as §3
Rattus norvegicus [18] = assay: Effect on 8-OH-DPAT-Induced LLR(lower lip retraction) in rats at a dose of 32 mg/kg; assay type: functional; how it was run: as §1
Rattus norvegicus [19] = assay: Induction of LLR(lower lip retraction) by the compound in rats at a dose of 32 mg/kg; assay type: functional; how it was run: as §5
Rattus norvegicus [20] = species on record: Rattus norvegicus; assay: Induction of behavioral syndrome(FBP: flat body posture) by the compound in reserpine pretreated rats at a dose of 16; FBP mean score; assay type: functional; how it was run: as §4
Rattus norvegicus [21] = assay: Induction of LLR(lower lip retraction) by the compound in rats at a dose of 16 mg/kg; assay type: functional; how it was run: as §5
Rattus norvegicus [22] = species on record: Rattus norvegicus; assay: Effect on 8-OH-DAPT- induced behavioral syndrome(FT: forepaw treading) by the compound in reserpine pretreated rats at a dose of 8; FT mean score; assay type: functional; how it was run: as §3
Rattus norvegicus [23] = species on record: Rattus norvegicus; assay: Effect on 8-OH-DAPT- induced behavioral syndrome(FBP: flat body posture) by the compound in reserpine pretreated rats at a dose of 8.; assay type: functional; how it was run: as §3
Rattus norvegicus [24] = species on record: Rattus norvegicus; assay: Effect on 8-OH-DAPT- induced behavioral syndrome(FBP: flat body posture) by the compound in reserpine pretreated rats at a dose of 4.; assay type: functional; how it was run: as §3
Rattus norvegicus [25] = assay: Effect on 8-OH-DPAT-Induced LLR(lower lip retraction) in rats at a dose of 4 mg/kg; assay type: functional; how it was run: as §1
Rattus norvegicus [26] = species on record: Rattus norvegicus; assay: Induction of behavioral syndrome(FT: forepaw treading) by the compound in reserpine pretreated rats at a dose of 2.; assay type: functional
Rattus norvegicus [27] = species on record: Rattus norvegicus; assay: Effect on 8-OH-DAPT- induced behavioral syndrome(FT: forepaw treading) by the compound in reserpine pretreated rats at a dose of 4.; assay type: functional; how it was run: as §3
Rattus norvegicus [28] = species on record: Rattus norvegicus; assay: Induction of behavioral syndrome(FBP: flat body posture) by the compound in reserpine pretreated rats at a dose of 2.; assay type: functional; how it was run: as §4
Rattus norvegicus [29] = species on record: Rattus norvegicus; assay: Induction of behavioral syndrome(FBP: flat body posture) by the compound in reserpine pretreated rats at a dose of 4.; assay type: functional; how it was run: as §2
Rattus norvegicus [30] = species on record: Rattus norvegicus; assay: Effect on 8-OH-DAPT- induced behavioral syndrome(FT: forepaw treading) by the compound in reserpine pretreated rats at a dose of 2.; assay type: functional
Rattus norvegicus [31] = species on record: Rattus norvegicus; assay: Dose inhibiting 8-OH-DPAT-induced behavioral syndrome(FBP: flat body posture) by the compound in reserpine pretreated rats.
Rattus norvegicus [32] = assay: Induction of LLR(lower lip retraction) by the compound in rats at a dose of 4 mg/kg; assay type: functional; how it was run: as §5
Rattus norvegicus [33] = species on record: Rattus norvegicus; assay: Induction of behavioral syndrome(FT: forepaw treading) by the compound in reserpine pretreated rats at a dose of 4.; assay type: functional; how it was run: as §2
Rattus norvegicus [34] = species on record: Rattus norvegicus; assay: Induction of behavioral syndrome(FT: forepaw treading) by the compound in reserpine pretreated rats at a dose of 8.; assay type: functional; how it was run: as §2
Rattus norvegicus [35] = species on record: Rattus norvegicus; assay: Induction of behavioral syndrome(FBP: flat body posture) by the compound in reserpine pretreated rats at a dose of 8.; assay type: functional; how it was run: as §2
Rattus norvegicus [36] = species on record: Rattus norvegicus; assay: Effect on 8-OH-DAPT- induced behavioral syndrome(FBP: flat body posture) by the compound in reserpine pretreated rats at a dose of 2.; assay type: functional
Rattus norvegicus [37] = assay: Induction of LLR(lower lip retraction) by the compound in rats at a dose of 8 mg/kg; assay type: functional; how it was run: as §5
Rattus norvegicus [38] = species on record: Rattus norvegicus; assay: Effect on 8-OH-DAPT- induced behavioral syndrome(FT: forepaw treading) by the compound in reserpine pretreated rats at a dose of 8.; assay type: functional; how it was run: as §3
Rattus norvegicus [39] = species on record: Rattus norvegicus; assay: Dose Inducing behavioral syndrome(FT: forepaw treading) by the compound in reserpine pretreated rats.; assay type: functional; how it was run: as §4

Structure (SMILES): O=C1c2ccccc2C(=O)N1C1CCC(N2CCc3ccccc3C2)CC1 (stereo not given)
- LLR score (Rattus norvegicus [1]): 2.3
- FBP mean score (Rattus norvegicus [2]): 0.3
- FT mean score (Rattus norvegicus [3]): 4.3
- ED50 (Rattus norvegicus [4]): > 32 mg/kg
- FT mean score (Rattus norvegicus [5]): 0.1
- ED50 (Rattus norvegicus [6]): 13.5 mg/kg
- FT mean score (Rattus norvegicus [7]): 0.1
- FBP mean score (Rattus norvegicus [8]): 10.3
- FBP mean score (Rattus norvegicus [9]): 0.3
- FT mean score (Rattus norvegicus [10]): 0.1
- FT mean score (Rattus norvegicus [11]): 5.7
- ED50 (Rattus norvegicus [12]): > 32 mg/kg
- LLR score (Rattus norvegicus [13]): 0.1
- FBP mean score (Rattus norvegicus [14]): 11
- LLR score (Rattus norvegicus [15]): 2.5
- Ki [16]: 34 nM
- FBP mean score (Rattus norvegicus [17]): 11.8
- LLR score (Rattus norvegicus [18]): 2.3
- LLR score (Rattus norvegicus [19]): 0.3
- FBP mean score (Rattus norvegicus [20]): 0.5
- LLR score (Rattus norvegicus [21]): 0.2
- FT mean score (Rattus norvegicus [22]): 7.5

Structure (SMILES): COc1ccccc1N1CCN(CCCCN2C(=O)[C@H]3CCCC[C@H]3C2=O)CC1
- LLR score (Rattus norvegicus [1]): 1.3
- FBP mean score (Rattus norvegicus [23]): 5.5
- ED50 (Rattus norvegicus [4]): 7.5 mg/kg
- FBP mean score (Rattus norvegicus [24]): 6.7
- LLR score (Rattus norvegicus [25]): 1.7
- FT mean score (Rattus norvegicus [26]): 0.2
- FT mean score (Rattus norvegicus [27]): 3.5
- FBP mean score (Rattus norvegicus [28]): 0.1
- FBP mean score (Rattus norvegicus [29]): 0.2
- FT mean score (Rattus norvegicus [30]): 3.8
- ED50 (Rattus norvegicus [31]): 3.2 mg/kg
- LLR score (Rattus norvegicus [15]): 0.7
- LLR score (Rattus norvegicus [32]): 0.5
- FT mean score (Rattus norvegicus [33]): 0.2
- Ki [16]: 4 nM
- FT mean score (Rattus norvegicus [34]): 0.2
- FBP mean score (Rattus norvegicus [35]): 0.2
- FBP mean score (Rattus norvegicus [36]): 8.3
- LLR score (Rattus norvegicus [21]): 0.8
- LLR score (Rattus norvegicus [37]): 0.5
- FT mean score (Rattus norvegicus [38]): 0.5
- ED50 (Rattus norvegicus [39]): 2.6 mg/kg

Structure (SMILES): O=C1c2ccccc2C(=O)N1CCCCN1CCc2ccccc2C1
- Ki [16]: 355 nM
